Data set [1] in a line: folding enthalpy; higher = less favourable; fluorescence melt of hairpins on a sequencing array, two-state fit. The following applies: sodium 0.088 M. In outline: (§1)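 Two-state fits, bootstrapped, provided melting temperature and folding enthalpy from Cy3 fluorescence normalised to pre-quench Cy3 and to control constructs. Library hairpins with annealed Cy3 and quencher oligos were imaged on a sequenced MiSeq flow cell in 50 mM Na-HEPES pH 8.0, 25 mM NaCl, at 2.5 °C intervals up to 60 °C. Four replicates were combined with inverse-variance weighting. A 9.35 °C upward shift was applied to fitted temperatures to match UV melts.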

Data set [2] is described as follows: melting temperature; fluorescence melt of hairpins on a sequencing array, two-state fit, raised by 9.35 °C to match UV melts. The note with it: sodium 0.088 M. In outline:
as §1

Take GTACTTGAAAAAGTAC ((((((....)))))): the folding enthalpy in data set [1] is -32.7 kcal/mol. Besides, the Tm in data set [2] stood at 48.6 °C.

Consider GTACTTGGAAACAGGTAC ((((.((....)).)))), for which the folding enthalpy in data set [1] was -32.4 kcal/mol. The Tm in data set [2] stood at 40.1 °C.

With GTAGAACGAAAGTTTAC (((.(((....)))))), in data set [1], the folding enthalpy is -9.99 kcal/mol. Also, the Tm in data set [2] was 27.4 °C.

In the case of GTAGAACGAAAGTTTTAC (((.(((....))).))), in data set [1], the folding enthalpy is -30.6 kcal/mol. For the same sequence, in data set [2], the Tm is 40.2 °C.

On to GTAGAAGAAATTCTAC ((((((....)))))), for which the folding enthalpy in data set [1] was -26.5 kcal/mol. The Tm in data set [2] is 39.4 °C.

For the sequence GTAGAATCGAAAGATTAC (((..(((....)))))), the folding enthalpy in data set [1] is -11 kcal/mol. Also, in data set [2], the Tm worked out at 27.3 °C.

In the case of GTAGACGAAAGTCTCTAC ((((((....)))..))), the folding enthalpy in data set [1] is -11.6 kcal/mol. Also, the Tm in data set [2] is 34.9 °C.

Take GTAGACGGAAACGTCTAC (((((((....))))))): the folding enthalpy in data set [1] is -50.1 kcal/mol. The Tm in data set [2] is 61.3 °C.

In the case of GTAGACTCGAAAGAGTAC (((..(((....)))))), the folding enthalpy in data set [1] was -13.9 kcal/mol. Further, the Tm in data set [2] turned out to be 31.2 °C.

GTAGAGCGAAAGCTGTAC (((.(((....))).))): in data set [1], the folding enthalpy is -25.2 kcal/mol. The Tm in data set [2] worked out at 50.9 °C.

With GTAGAGGCGAAAGCCTAC (((..(((....)))))), the folding enthalpy in data set [1] is -8.81 kcal/mol. Also, the Tm in data set [2] stood at 38 °C.

As for GTAGATCGAAAGATATAC (((.(((....))).))), the folding enthalpy in data set [1] was -32.4 kcal/mol. In addition, the Tm in data set [2] came out at 42.3 °C.

Consider GTAGATCGAAAGATTAC (((.(((....)))))), for which, in data set [1], the folding enthalpy was -13.5 kcal/mol. For the same sequence, the Tm in data set [2] was determined as 29.3 °C.

Take GTAGATGCGAAAGCATAC (((..(((....)))))): the folding enthalpy in data set [1] was -11.9 kcal/mol. The Tm in data set [2] came out at 31.1 °C.

For the sequence GTAGATGGAAACATCCAC ((.((((....)))).)), the folding enthalpy in data set [1] was -16.9 kcal/mol. Also, the Tm in data set [2] was determined as 30.4 °C.

On to GTAGATGGAAACATTTAC (((.(((....))).))), for which, in data set [1], the folding enthalpy was -17.3 kcal/mol. In data set [2], the Tm came out at 32.1 °C.

Consider GTAGATGGAAACGTCTAC (((((.(....).))))), for which the folding enthalpy in data set [1] is -31.3 kcal/mol. For the same sequence, the Tm in data set [2] is 43.6 °C.

As for GTAGCAGGAAACTGCTAC (((((((....))))))), the folding enthalpy in data set [1] was -32.7 kcal/mol. Further, in data set [2], the Tm is 66.2 °C.

Regarding GTAGCCGAAAGGCATAC ((((((....))).))), the folding enthalpy in data set [1] was -11.9 kcal/mol. Moreover, the Tm in data set [2] amounted to 43.5 °C.

With GTAGCCGAAAGGCATTAC ((((((....)))..))), the folding enthalpy in data set [1] was -7.48 kcal/mol. In addition, the Tm in data set [2] amounted to 27 °C.

With GTAGCCGAAAGGCCATAC ((((((....)))..))), the folding enthalpy in data set [1] is -8.17 kcal/mol. Besides, in data set [2], the Tm is 22.3 °C.

Consider GTAGCCGAAAGGCCTTAC ((((((....)))..))), for which the folding enthalpy in data set [1] is -9.41 kcal/mol. In addition, the Tm in data set [2] amounted to 33.5 °C.

GTAGCCGAAAGGCGATAC ((((((....)))..))): the folding enthalpy in data set [1] was -9.43 kcal/mol. In addition, in data set [2], the Tm came to 41.3 °C.

Regarding GTAGCCGAAAGGCTCTAC ((((((....)))..))), in data set [1], the folding enthalpy is -8.79 kcal/mol. Moreover, the Tm in data set [2] worked out at 38.6 °C.

GTAGCCGGAAACAGCTAC (((((.(....).))))): in data set [1], the folding enthalpy was -22.2 kcal/mol. Also, the Tm in data set [2] was found to be 43.4 °C.

Take GTAGCCGGAAACGGCCAC ((.((((....)))).)): the folding enthalpy in data set [1] is -10.2 kcal/mol. Besides, the Tm in data set [2] stood at 39.5 °C.

Turning to GTAGCCGGAAACGGTTGC (.(.(((....))).).), the folding enthalpy in data set [1] is -15.2 kcal/mol. Further, the Tm in data set [2] worked out at 36.4 °C.

Regarding GTAGCGAAAGCTAC (((((....))))), the folding enthalpy in data set [1] was -25.8 kcal/mol. Also, the Tm in data set [2] came to 68.7 °C.

For GTAGCGCCGAAAGGCTAC (((..(((....)))))), the folding enthalpy in data set [1] is -12.4 kcal/mol. In addition, the Tm in data set [2] was found to be 36.3 °C.

Turning to GTAGCGCGAAAGCGATAC (((.(((....))).))), in data set [1], the folding enthalpy was -24.1 kcal/mol. The Tm in data set [2] was determined as 68 °C.

On to GTAGCGGGAAACCACTAC ((((.((....)).)))), for which, in data set [1], the folding enthalpy was -34.1 kcal/mol. For the same sequence, in data set [2], the Tm is 42.2 °C.

Take GTAGCTCGAAAGAGTAC (((.(((....)))))): the folding enthalpy in data set [1] was -18.3 kcal/mol. In addition, the Tm in data set [2] was 36.2 °C.

As for GTAGGACGAAAGTCATAC (((.(((....))).))), the folding enthalpy in data set [1] is -28.1 kcal/mol. Moreover, the Tm in data set [2] came out at 52.5 °C.

Turning to GTAGGCCGAAAGGCGTAC (((.(((....))).))), the folding enthalpy in data set [1] is -26.5 kcal/mol. In data set [2], the Tm is 62.4 °C.

In the case of GTAGGCCGAAAGGCTAC (((.(((....)))))), the folding enthalpy in data set [1] is -15.1 kcal/mol. In addition, in data set [2], the Tm turned out to be 50.6 °C.

With GTAGGCGAAAGCCCGTAC ((((((....)))..))), in data set [1], the folding enthalpy was -8.97 kcal/mol. Moreover, the Tm in data set [2] was 31.1 °C.

In the case of GTAGGCGAAAGCCGCTAC ((((((....)))..))), the folding enthalpy in data set [1] was -8.76 kcal/mol. Moreover, the Tm in data set [2] stood at 43.4 °C.

Regarding GTAGGCGAAAGCCTTTAC ((((((....)))..))), the folding enthalpy in data set [1] was -8.65 kcal/mol. The Tm in data set [2] came out at 24.7 °C.

Regarding GTAGGCGGAAACGCCCAC ((.((((....)))).)), in data set [1], the folding enthalpy was -10.2 kcal/mol. Moreover, the Tm in data set [2] was determined as 41.1 °C.

With GTAGGGACGAAAGTCTAC (((..(((....)))))), in data set [1], the folding enthalpy is -12 kcal/mol. For the same sequence, the Tm in data set [2] was 30 °C.

As to GTAGGGCCGAAAGGCTAC (((..(((....)))))), the folding enthalpy in data set [1] is -9.3 kcal/mol. Further, the Tm in data set [2] stood at 35 °C.

GTAGGGGGAAACCCCCAC ((.((((....)))).)): in data set [1], the folding enthalpy was -12.6 kcal/mol. Further, the Tm in data set [2] was 43.5 °C.

As to GTAGGGGGAAACCCCTGC (.(((((....))))).), in data set [1], the folding enthalpy was -21.9 kcal/mol. Also, in data set [2], the Tm turned out to be 53.2 °C.

In the case of GTAGGGGGAAACTCCTGC (.(((.(....).))).), the folding enthalpy in data set [1] is -20 kcal/mol. Also, the Tm in data set [2] stood at 35.5 °C.

Consider GTAGTAACGAAAGTTTAC (((..(((....)))))), for which the folding enthalpy in data set [1] was -9.07 kcal/mol. Besides, in data set [2], the Tm was found to be 27.1 °C.

On to GTAGTACGAAAGTAATAC (((.(((....))).))), for which the folding enthalpy in data set [1] is -28.9 kcal/mol. The Tm in data set [2] is 43.2 °C.

Turning to GTAGTCGAAAGACAATAC ((((((....)))..))), the folding enthalpy in data set [1] was -15.2 kcal/mol. Besides, the Tm in data set [2] worked out at 28.3 °C.

On to GTAGTCGAAAGACCTTAC ((((((....)))..))), for which the folding enthalpy in data set [1] was -14.1 kcal/mol. Further, the Tm in data set [2] was 29.4 °C.

On to GTAGTCGAAAGACGCTAC ((((((....)))..))), for which the folding enthalpy in data set [1] is -14.2 kcal/mol. Further, in data set [2], the Tm came out at 36.1 °C.

GTAGTCGAAAGACGTTAC ((((((....)))..))): the folding enthalpy in data set [1] was -12.2 kcal/mol. Moreover, in data set [2], the Tm is 35 °C.

Turning to GTAGTCGCGAAAGCGTAC (((..(((....)))))), in data set [1], the folding enthalpy is -8.28 kcal/mol. In addition, the Tm in data set [2] is 32.9 °C.

For GTAGTCGGAAACGATTAC (((.(((....))).))), in data set [1], the folding enthalpy was -30.4 kcal/mol. In addition, the Tm in data set [2] turned out to be 44.1 °C.

With GTAGTCGGAAACGATTGC (.(.(((....))).).), the folding enthalpy in data set [1] was -17.2 kcal/mol. The Tm in data set [2] amounted to 31.2 °C.

As to GTAGTCGGAAACGGCTAC ((((.((....)).)))), the folding enthalpy in data set [1] was -43.1 kcal/mol. Further, in data set [2], the Tm turned out to be 54.6 °C.

GTAGTGCGAAAGCAGTAC (((.(((....))).))): the folding enthalpy in data set [1] is -31.2 kcal/mol. Also, in data set [2], the Tm is 58.2 °C.

Source of the values: the array DNA melting data of Ke et al. (doi:10.1101/2024.01.08.574731).
